ChEMBL document CHEMBL3804779, “Novel free fatty acid receptor 1 (GPR40) agonists based on 1,3,4-thiadiazole-2-carboxamide scaffold” (Bioorg Med Chem, 2016)
Each block holds one compound with its values, some of them ahead of it.

Assays:
hERG (KCNH2) [1] = molecular target: T1, hERG (KCNH2) (Homo sapiens, UniProt Q12809); test: Inhibition of human ERG expressed in cell membranes at 20 uM after 4 hrs by fluorescence polarization assay; conditions: cell membranes that express human ERG
Procedure, shortened: (§1)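 Predictor hERG fluorescence polarization kit used per manufacturer's protocol. hERG-containing cell membranes incubated with fluorescent tracer and test compound at 1, 5 or 20 uM for 4 h.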

CYP2D6 = CYP2D6 (Homo sapiens, UniProt P10635); test: Inhibition of CYP2D6 (unknown origin) at 20 uM by P450-glo assay; assay type: ADME
Procedure, shortened: (§2)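 P450-Glo luminescent assay run per manufacturer's protocol. Each CYP isoform incubated with its luminogenic substrate and test compound at 20 uM (0.25% DMSO final), in quadruplicate. Control membranes without CYP served as baseline.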

[2] = molecular target: T2, Free fatty acid receptor 3 (Homo sapiens, UniProt O14843); test: Agonist activity at human GPR41 (unknown origin) expressed in CHO cells by calcium influx assay; assay type: functional, cell-based
T2 sequence (O14843 whole entry): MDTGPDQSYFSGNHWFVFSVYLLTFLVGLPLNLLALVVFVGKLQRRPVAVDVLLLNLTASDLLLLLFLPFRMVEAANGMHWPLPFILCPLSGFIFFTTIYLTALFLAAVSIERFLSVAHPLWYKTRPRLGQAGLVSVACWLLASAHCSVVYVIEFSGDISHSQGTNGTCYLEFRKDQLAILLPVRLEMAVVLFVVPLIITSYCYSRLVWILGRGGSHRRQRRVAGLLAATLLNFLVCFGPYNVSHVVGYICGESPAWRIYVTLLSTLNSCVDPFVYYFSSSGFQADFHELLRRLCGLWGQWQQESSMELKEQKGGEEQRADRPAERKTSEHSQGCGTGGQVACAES
Procedure, shortened: (§3)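 CHO cells stably expressing the receptor (GPR40, GPR41, GPR43 or GPR120) plated 24 h before assay and loaded with calcium dye for 1 h. Calcium flux read on FLIPR Tetra. Agonist response taken as maximum fluorescence change over baseline. Concentration-response curves fitted for EC50. GW9508 run as positive control.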

CYP2C9 = CYP2C9 (Homo sapiens, UniProt P11712); test: Inhibition of CYP2C9 (unknown origin) at 20 uM by P450-glo assay; assay type: ADME; procedure, shortened: as §2
[3] = Distribution coefficient, log D of the compound at pH 7.4 by LC-MS/MS analysis; assay type: physicochemical; conditions: octanol/water
Procedure, shortened: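 Shake-flask partitioning between n-octanol and PBS, run in duplicate. Compound added from 10 mM DMSO stock to pre-equilibrated phases, shaken 1 h and separated by centrifugation. Each phase diluted and quantified by LC-MS/MS. D calculated from peak areas corrected for dilution (100·So/Sp). Reference compound included.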

[4] = molecular target: Free fatty acid receptor 1 (Homo sapiens, UniProt O14842); test: Agonist activity at human GPR40 expressed in CHO cells by calcium influx assay; assay type: functional, cell-based; procedure, shortened: as §3
CYP3A4 = CYP3A4 (Homo sapiens, UniProt P08684); test: Inhibition of CYP3A4 (unknown origin) at 20 uM by P450-glo assay; assay type: ADME
hERG (KCNH2) [5] = molecular target: T1, hERG (KCNH2); test: Inhibition of human ERG expressed in cell membranes at 5 uM after 4 hrs by fluorescence polarization assay; conditions: cell membranes that express human ERG; procedure, shortened: as §1
[6] = Half life in mouse plasma at 1 uM by LC-MS/MS analysis; assay type: ADME
Procedure, shortened: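 Compound at 1 uM (1% DMSO final) incubated in mouse plasma at 37 °C with shaking. Five time points sampled over 120 min, each quenched with acetonitrile and centrifuged. Supernatant analysed by LC-MS/MS for percentage remaining and T1/2. Verapamil and propantheline used as references.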

hERG (KCNH2) [7] = molecular target: T1, hERG (KCNH2); test: Inhibition of human ERG expressed in cell membranes at 1 uM after 4 hrs by fluorescence polarization assay; conditions: cell membranes that express human ERG; procedure, shortened: as §1
[8] = Intrinsic clearance in BALB/c mouse liver microsomes at 2 uM after 40 mins by HPLC analysis; assay type: ADME; conditions: read-out: CLH
Procedure, shortened: (§4)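 BALB/c male mouse liver microsomes (pooled, perfused livers) at 0.42 mg protein/ml in 100 mM phosphate buffer pH 7.4 with MgCl2 and an NADPH-regenerating system. Compound at 2 uM (1.6% solvent final) incubated at 37 °C in duplicate. Five time points over 40 min, quenched with acetonitrile and read by HPLC-MS/MS. Controls lacked NADPH. kel from ln(AUC) vs time regression; T1/2 = 0.693/kel; CLint scaled per mg microsomal protein.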

[9] = molecular target: T3, Free fatty acid receptor 2 (Homo sapiens, UniProt O15552); test: Agonist activity at human GPR43 (unknown origin) expressed in CHO cells by calcium influx assay; assay type: functional, cell-based; procedure, shortened: as §3
T3 sequence (O15552 whole entry): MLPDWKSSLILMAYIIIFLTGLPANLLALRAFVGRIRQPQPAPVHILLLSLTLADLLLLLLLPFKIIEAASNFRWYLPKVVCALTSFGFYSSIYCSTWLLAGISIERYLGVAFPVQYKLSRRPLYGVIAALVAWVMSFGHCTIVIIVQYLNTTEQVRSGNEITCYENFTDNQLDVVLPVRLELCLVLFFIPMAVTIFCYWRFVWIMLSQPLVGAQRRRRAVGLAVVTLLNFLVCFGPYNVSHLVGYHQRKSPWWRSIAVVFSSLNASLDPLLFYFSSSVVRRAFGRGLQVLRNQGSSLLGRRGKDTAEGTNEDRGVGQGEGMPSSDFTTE

CYP2C19 = CYP2C19 (Homo sapiens, UniProt P33261); test: Inhibition of CYP2C19 (unknown origin) at 20 uM by P450-glo assay; assay type: ADME; procedure, shortened: as §2
CYP1A2 = molecular target: T4, CYP1A2 (Homo sapiens, UniProt P05177); test: Inhibition of CYP1A2 (unknown origin) at 20 uM by P450-glo assay; assay type: ADME; procedure, shortened: as §2
T4 sequence (P05177 whole entry): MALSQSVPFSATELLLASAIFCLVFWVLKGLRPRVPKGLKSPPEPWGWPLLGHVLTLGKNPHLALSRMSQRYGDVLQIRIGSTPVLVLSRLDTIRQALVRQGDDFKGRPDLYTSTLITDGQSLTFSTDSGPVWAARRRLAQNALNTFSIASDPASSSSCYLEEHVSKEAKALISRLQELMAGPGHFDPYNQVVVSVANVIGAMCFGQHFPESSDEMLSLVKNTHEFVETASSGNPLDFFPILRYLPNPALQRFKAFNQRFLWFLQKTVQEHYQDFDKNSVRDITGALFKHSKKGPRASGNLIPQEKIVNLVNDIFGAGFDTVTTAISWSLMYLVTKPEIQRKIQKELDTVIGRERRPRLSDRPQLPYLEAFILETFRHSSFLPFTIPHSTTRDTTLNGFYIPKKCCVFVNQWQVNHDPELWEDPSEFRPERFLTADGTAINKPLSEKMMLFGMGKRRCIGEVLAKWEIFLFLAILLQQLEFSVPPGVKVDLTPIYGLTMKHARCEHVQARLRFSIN

[10] = Metabolic stability in BALB/c mouse liver microsomes at 2 uM after 40 mins by HPLC analysis; assay type: ADME; procedure, shortened: as §4
[11] = molecular target: T5, Free fatty acid receptor 4 (Homo sapiens, UniProt Q5NUL3); test: Agonist activity at human GPR120 (unknown origin) expressed in CHO cells by calcium influx assay; assay type: functional, cell-based; procedure, shortened: as §3
T5 sequence (Q5NUL3 whole entry): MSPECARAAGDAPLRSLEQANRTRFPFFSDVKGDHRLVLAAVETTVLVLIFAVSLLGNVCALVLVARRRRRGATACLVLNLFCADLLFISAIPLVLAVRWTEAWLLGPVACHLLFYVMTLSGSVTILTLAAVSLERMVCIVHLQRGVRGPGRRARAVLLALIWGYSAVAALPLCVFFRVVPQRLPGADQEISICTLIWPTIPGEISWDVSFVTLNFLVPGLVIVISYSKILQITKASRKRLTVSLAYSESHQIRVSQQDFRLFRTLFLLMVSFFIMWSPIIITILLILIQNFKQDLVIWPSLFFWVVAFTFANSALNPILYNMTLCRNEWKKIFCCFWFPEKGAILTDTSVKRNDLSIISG

[12] = Protein binding in mouse plasma at 1 uM after 5 hrs by HPLC-MS/MS analysis; assay type: ADME, cell-free; conditions: read-out: PPB (converted)
Procedure, shortened: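 Equilibrium dialysis (MWCO 12-14 kDa) of mouse plasma spiked at 1 uM (1% solvent final) against PBS pH 7.4, 37 °C, orbital shaking, 5 h, in quadruplicate. Chamber samples matrix-matched, precipitated with acetonitrile and analysed by HPLC-MS/MS. % bound = (1 − buffer/plasma peak area) × 100. Recovery checked against an undialyzed standard. Verapamil used as reference.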

Chain of CYP2C9 (P11712 whole entry): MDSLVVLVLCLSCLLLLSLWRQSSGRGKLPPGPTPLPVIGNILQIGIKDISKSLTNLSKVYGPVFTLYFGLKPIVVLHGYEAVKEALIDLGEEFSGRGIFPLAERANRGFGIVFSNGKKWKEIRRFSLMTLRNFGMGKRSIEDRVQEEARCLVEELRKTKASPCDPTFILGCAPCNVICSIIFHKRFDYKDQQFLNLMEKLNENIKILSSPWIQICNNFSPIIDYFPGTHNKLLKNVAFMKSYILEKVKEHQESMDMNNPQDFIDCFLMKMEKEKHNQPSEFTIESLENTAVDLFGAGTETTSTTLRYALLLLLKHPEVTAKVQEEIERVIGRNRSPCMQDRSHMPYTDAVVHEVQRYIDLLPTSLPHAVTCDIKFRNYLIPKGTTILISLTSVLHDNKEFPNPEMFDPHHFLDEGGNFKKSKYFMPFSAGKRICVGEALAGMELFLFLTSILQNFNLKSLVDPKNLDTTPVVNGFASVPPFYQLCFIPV
Chain of CYP2D6 (P10635 whole entry, canonical isoform): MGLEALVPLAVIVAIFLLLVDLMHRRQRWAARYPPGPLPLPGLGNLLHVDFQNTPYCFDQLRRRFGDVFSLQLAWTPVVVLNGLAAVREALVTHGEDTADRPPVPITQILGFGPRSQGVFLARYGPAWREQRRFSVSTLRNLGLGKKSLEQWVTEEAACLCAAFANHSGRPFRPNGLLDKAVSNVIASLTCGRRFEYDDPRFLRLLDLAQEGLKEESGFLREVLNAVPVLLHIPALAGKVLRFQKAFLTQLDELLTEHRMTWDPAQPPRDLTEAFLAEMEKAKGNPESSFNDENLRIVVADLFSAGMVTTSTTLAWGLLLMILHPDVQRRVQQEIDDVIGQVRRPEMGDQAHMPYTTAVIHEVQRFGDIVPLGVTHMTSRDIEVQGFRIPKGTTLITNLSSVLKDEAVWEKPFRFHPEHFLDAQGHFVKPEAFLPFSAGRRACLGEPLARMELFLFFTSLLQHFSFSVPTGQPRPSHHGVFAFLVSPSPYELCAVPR
Chain of Free fatty acid receptor 1 (O14842 whole entry): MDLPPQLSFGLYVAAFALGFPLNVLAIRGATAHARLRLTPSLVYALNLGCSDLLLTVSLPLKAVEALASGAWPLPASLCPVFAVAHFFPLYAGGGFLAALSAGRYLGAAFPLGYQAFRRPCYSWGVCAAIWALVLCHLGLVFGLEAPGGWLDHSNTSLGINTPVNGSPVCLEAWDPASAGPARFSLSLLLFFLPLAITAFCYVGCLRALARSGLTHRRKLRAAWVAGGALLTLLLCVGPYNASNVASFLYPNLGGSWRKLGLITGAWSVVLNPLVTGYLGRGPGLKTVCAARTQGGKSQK
Chain of CYP2C19 (P33261 whole entry): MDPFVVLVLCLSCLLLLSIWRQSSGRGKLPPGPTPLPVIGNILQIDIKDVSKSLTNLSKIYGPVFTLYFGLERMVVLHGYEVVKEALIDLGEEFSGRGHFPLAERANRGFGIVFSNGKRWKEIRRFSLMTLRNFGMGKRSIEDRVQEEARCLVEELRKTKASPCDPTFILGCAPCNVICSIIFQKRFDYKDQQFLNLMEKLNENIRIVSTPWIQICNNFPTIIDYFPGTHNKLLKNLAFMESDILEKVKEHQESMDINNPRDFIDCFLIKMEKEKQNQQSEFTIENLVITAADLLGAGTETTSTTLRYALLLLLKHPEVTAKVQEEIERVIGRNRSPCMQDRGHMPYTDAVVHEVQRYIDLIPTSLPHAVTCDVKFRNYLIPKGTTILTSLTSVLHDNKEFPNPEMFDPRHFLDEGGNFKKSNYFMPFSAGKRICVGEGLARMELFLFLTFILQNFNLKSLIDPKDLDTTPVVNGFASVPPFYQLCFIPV
Chain of CYP3A4 (P08684 whole entry): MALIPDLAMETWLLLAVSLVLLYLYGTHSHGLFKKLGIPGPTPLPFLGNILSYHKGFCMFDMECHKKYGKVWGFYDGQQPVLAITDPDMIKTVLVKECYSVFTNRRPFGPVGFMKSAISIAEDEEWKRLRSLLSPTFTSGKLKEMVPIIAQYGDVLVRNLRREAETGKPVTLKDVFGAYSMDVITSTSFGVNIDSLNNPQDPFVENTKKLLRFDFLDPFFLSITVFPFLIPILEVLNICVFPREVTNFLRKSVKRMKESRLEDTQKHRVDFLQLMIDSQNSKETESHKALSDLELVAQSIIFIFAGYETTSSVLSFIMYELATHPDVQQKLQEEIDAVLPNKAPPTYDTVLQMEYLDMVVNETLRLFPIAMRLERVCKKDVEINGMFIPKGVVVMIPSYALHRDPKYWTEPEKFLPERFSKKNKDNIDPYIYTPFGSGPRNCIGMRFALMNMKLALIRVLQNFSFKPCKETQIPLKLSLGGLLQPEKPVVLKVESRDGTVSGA
T1 sequence (Q12809 whole entry): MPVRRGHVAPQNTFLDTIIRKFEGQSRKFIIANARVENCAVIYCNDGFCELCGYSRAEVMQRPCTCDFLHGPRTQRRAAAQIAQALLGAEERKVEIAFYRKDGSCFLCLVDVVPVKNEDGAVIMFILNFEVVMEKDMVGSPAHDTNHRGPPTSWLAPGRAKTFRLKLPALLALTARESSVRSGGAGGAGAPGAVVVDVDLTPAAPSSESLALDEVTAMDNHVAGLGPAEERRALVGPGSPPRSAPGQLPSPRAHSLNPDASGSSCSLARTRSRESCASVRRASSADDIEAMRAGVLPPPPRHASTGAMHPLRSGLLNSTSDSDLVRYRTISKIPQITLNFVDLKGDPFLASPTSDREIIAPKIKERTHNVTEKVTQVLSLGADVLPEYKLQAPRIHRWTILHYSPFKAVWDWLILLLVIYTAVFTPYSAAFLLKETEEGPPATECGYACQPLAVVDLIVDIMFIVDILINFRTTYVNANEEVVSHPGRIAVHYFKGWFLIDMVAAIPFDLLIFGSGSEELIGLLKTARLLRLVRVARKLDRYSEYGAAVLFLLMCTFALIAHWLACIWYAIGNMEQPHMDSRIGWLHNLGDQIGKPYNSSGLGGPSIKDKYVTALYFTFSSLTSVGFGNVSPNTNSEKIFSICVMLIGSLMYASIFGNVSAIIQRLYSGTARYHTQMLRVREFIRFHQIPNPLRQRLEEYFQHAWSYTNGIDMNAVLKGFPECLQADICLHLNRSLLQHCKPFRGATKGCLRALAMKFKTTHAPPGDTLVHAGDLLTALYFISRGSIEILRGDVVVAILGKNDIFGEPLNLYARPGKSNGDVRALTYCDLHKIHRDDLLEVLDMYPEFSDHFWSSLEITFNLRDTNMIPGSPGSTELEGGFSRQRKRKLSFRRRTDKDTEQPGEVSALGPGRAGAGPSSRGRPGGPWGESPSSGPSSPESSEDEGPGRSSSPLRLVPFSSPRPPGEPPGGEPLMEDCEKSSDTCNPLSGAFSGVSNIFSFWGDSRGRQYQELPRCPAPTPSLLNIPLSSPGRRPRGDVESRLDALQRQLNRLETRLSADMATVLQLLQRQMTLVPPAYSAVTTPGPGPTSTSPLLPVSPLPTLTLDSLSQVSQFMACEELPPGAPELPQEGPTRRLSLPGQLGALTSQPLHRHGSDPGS

Structure (SMILES): O=C(O)CCc1ccc(OCc2nnc(C(=O)Nc3cccc(Cl)c3)s2)cc1
inhibition at 4 h, 20 µM (hERG (KCNH2) [1]): 36%
inhibition at 20 µM (CYP2D6): 22.7%
inhibition at 20 µM (CYP2C9): 85%
logD [3]: 1.46
EC50 [4]: 10.6 µM
inhibition at 20 µM (CYP3A4): 55.2%
inhibition at 4 h, 5 µM (hERG (KCNH2) [5]): -3%
half-life at 1 µM [6]: 1.93 h
inhibition at 4 h, 1 µM (hERG (KCNH2) [7]): 1%
microsomal CLint at 2 µM [8]: 126 µL/min/mg
inhibition at 20 µM (CYP2C19): 77.7%
inhibition at 20 µM (CYP1A2): 41.9%
half-life at 2 µM [10]: 0.22 h
fraction unbound at 5 h, 1 µM [12]: 0.072

Structure (SMILES): O=C(O)CCc1nnc(C(=O)Nc2ccc(OCc3ccccc3)cc2)s1
EC50 [4]: 17.9 µM

Structure (SMILES): O=C(O)CCc1nnc(C(=O)Nc2cccc(-c3ccc(F)cc3)c2)s1
inhibition at 4 h, 20 µM (hERG (KCNH2) [1]): -1%
inhibition at 20 µM (CYP2D6): 11.8%
EC50 [2]: > 10 µM
inhibition at 20 µM (CYP2C9): -1.9%
logD [3]: 0.96
EC50 [4]: 1.28 µM
inhibition at 20 µM (CYP3A4): -5.1%
inhibition at 4 h, 5 µM (hERG (KCNH2) [5]): -1%
half-life at 1 µM [6]: > 4 h
inhibition at 4 h, 1 µM (hERG (KCNH2) [7]): -6%
microsomal CLint at 2 µM [8]: 8 µL/min/mg
EC50 [9]: > 10 µM
inhibition at 20 µM (CYP2C19): 25.2%
inhibition at 20 µM (CYP1A2): 47.2%
half-life at 2 µM [10]: 3.48 h
EC50 [11]: > 10 µM
fraction unbound at 5 h, 1 µM [12]: 0.059

Structure (SMILES): O=C(O)CCc1ccc(OCc2nnc(C(=O)Nc3cccc(F)c3)s2)cc1
EC50 [4]: 1.19 µM

Structure (SMILES): O=C(O)CCc1nnc(C(=O)Nc2cccc(-c3cccc(Cl)c3)c2)s1
EC50 [4]: 1.69 µM

Structure (SMILES): O=C(O)CCc1nnc(C(=O)Nc2cccc(-c3ccco3)c2)s1
EC50 [4]: 1.64 µM

Structure (SMILES): O=C(O)CCc1ccc(OCc2nnc(C(=O)Nc3ccc(F)c(F)c3)s2)cc1
EC50 [2]: > 10 µM
EC50 [4]: 0.58 µM
EC50 [9]: > 10 µM
EC50 [11]: > 10 µM

Structure (SMILES): Cc1ccccc1NC(=O)c1nnc(COc2ccc(CCC(=O)O)cc2)s1
EC50 [4]: 1.52 µM

Structure (SMILES): O=C(O)CCc1ccc(OCc2nnc(C(=O)Nc3ccc(F)cc3)s2)cc1
EC50 [4]: 6.64 µM

Second part, led by results:

inhibition at 20 µM (CYP2D6): 1.8%
EC50 [2]: > 10 µM
inhibition at 20 µM (CYP2C9): 9.8%
logD [3]: 1.28
EC50 [4]: 0.76 µM
inhibition at 20 µM (CYP3A4): 12.3%
half-life at 1 µM [6]: > 4 h
microsomal CLint at 2 µM [8]: 21.6 µL/min/mg
EC50 [9]: > 10 µM
inhibition at 20 µM (CYP2C19): 37.2%
inhibition at 20 µM (CYP1A2): 94.3%
half-life at 2 µM [10]: 1.29 h
EC50 [11]: > 10 µM
fraction unbound at 5 h, 1 µM [12]: 0.076
Structure (SMILES): Cc1cccc(-c2cccc(NC(=O)c3nnc(CCC(=O)O)s3)c2)c1
inhibition at 4 h, 20 µM (hERG (KCNH2) [1]): 22%
inhibition at 4 h, 5 µM (hERG (KCNH2) [5]): 2%
inhibition at 4 h, 1 µM (hERG (KCNH2) [7]): 8%

EC50 [4]: 3.69 µM
Structure (SMILES): O=C(O)CCc1ccc(OCc2nnc(C(=O)Nc3ccc(Cl)cc3)s2)cc1

inhibition at 20 µM (CYP2D6): 6.6%
EC50 [2]: > 10 µM
inhibition at 20 µM (CYP2C9): 12.8%
logD [3]: 0.95
EC50 [4]: 0.58 µM
inhibition at 20 µM (CYP3A4): -28.7%
half-life at 1 µM [6]: 0.34 h
microsomal CLint at 2 µM [8]: 241 µL/min/mg
EC50 [9]: > 10 µM
inhibition at 20 µM (CYP2C19): -3.3%
inhibition at 20 µM (CYP1A2): 18.8%
half-life at 2 µM [10]: 0.115 h
EC50 [11]: > 10 µM
Structure (SMILES): O=C(O)CCc1ccc(OCc2nnc(C(=O)Nc3ccccc3F)s2)cc1
inhibition at 4 h, 20 µM (hERG (KCNH2) [1]): 4%
inhibition at 4 h, 5 µM (hERG (KCNH2) [5]): -7%
inhibition at 4 h, 1 µM (hERG (KCNH2) [7]): 9%

EC50 [4]: 4.3 µM
Structure (SMILES): Cc1ccc(NC(=O)c2nnc(COc3ccc(CCC(=O)O)cc3)s2)cc1

EC50 [4]: > 10 µM
Structure (SMILES): COc1ccc(NC(=O)c2nnc(COc3ccc(CCC(=O)O)cc3)s2)cc1

EC50 [4]: 1.06 µM
Structure (SMILES): O=C(O)CCc1ccc(OCc2nnc(C(=O)Nc3ccccc3)s2)cc1

EC50 [4]: 4.68 µM
Structure (SMILES): COc1cccc(NC(=O)c2nnc(COc3ccc(CCC(=O)O)cc3)s2)c1

EC50 [4]: 1.77 µM
Structure (SMILES): Cc1cccc(NC(=O)c2nnc(COc3ccc(CCC(=O)O)cc3)s2)c1
